Assay [1] can be described thus: Antiproliferative activity against mouse KLN205 cells after 5 days by SRB assay. It counts as functional, cell-based. The settings on record: 120 h. The gist of the method: (§1)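 Adherent cells plated, allowed to settle overnight, then exposed 5 days to 0.54–20 µM compound. Fixed in cold 10% TCA (4 °C, 1 h), stained with 0.4% SRB in 1% acetic acid for 1 h, dye solubilized in 10 mM Tris pH 10, A490 read. Time-zero plates used for %T/C. IC50 is the 50% growth-inhibition concentration, mean of 2 experiments each in triplicate.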
In general terms: The SRB assay estimates cell density from bound dye.

Assay [2] can be described thus: Antiproliferative activity against human CRL2813 cells after 5 days by SRB assay. The class given is functional, cell-based. To be noted: CRL2813, 120 h. The method in brief:
as §1

Assay [3] in a line: Antiproliferative activity against human CRL2351 cells after 5 days by SRB assay. The class given is functional, cell-based. The settings on record: 120 h. The gist of the method:
as §1

The species named for assay [4] is Mus musculus. The assay can be described thus: Inhibition of eIF2-GTP-Met-tRNAi (Met) in mouse KLN205 cells assessed as increase in CHOP mRNA expression by qRT-PCR analysis relative to DMSO-treated control. It counts as cell-based. The gist of the method:
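CHOP mRNA measured by PCR in KLN-205 cells, triplicate in at least two independent runs. Transcript quantities normalized to 18S rRNA and expressed as fold over DMSO control.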

The species entered for assay [5] is Mus musculus. Put plainly: Inhibition of eIF2-GTP-Met-tRNAi (Met) in mouse KLN205 cells assessed as increase in ATF-4 expression at 40 uM by dual luciferase reporter gene assay relative to control. It counts as cell-based. The method in brief:
(§2)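 KLN-205 cells carry firefly luciferase fused to the ATF-4 5′UTR and renilla luciferase behind a uORF-free 5′UTR. Cells treated overnight with compound at 10, 20, 40 or 80 µM, then read with a glow-type dual luciferase kit. Firefly/renilla ratio corrected for the same ratio in DMSO wells on the same plate.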
A general note: In a reporter assay the amount or activity of a reporter protein is the signal.

A further assay relates to MCF7. The assay can be described thus: Antitumor activity against human MCF7 cells xenografted in mouse assessed as regression in tumor size at 140 mg/kg, sc bid for 3 weeks relative to control. The class given is functional. The settings on record: route subcutaneous.
The species entered for assay [6] is Mus musculus. Put plainly: Inhibition of eIF2-GTP-Met-tRNAi (Met) in mouse KLN205 cells assessed as increase in ATF-4 expression at 10 to 80 uM by dual luciferase reporter gene assay. It counts as cell-based. The method in brief:
as §2

The species entered for assay [7] is Mus musculus. The assay can be described thus: Inhibition of eIF2-GTP-Met-tRNAi (Met) in mouse KLN205 cells assessed as increase in ATF-4 expression at 80 uM by dual luciferase reporter gene assay relative to control. It counts as cell-based. The method in brief: as §2

The source made the active and inactive calls. The rule behind the calls is not given here.

Data on 29 compounds can be found in ChEMBL document CHEMBL2434877, “Synthesis and SAR study of novel 3,3-diphenyl-1,3-dihydroindol-2-one derivatives as potent eIF2·GTP·Met-tRNAiMet ternary complex inhibitors” (Eur J Med Chem, 2013).

For the compound `CN(C)CCOc1ccc(C(C)(C)C)cc1C1(c2ccccc2)C(=O)Nc2ccccc21` (racemic), the concentration for half-maximal inhibition (IC50) – broadly, the concentration that gives 50% inhibition – turned out to be 1.2 µM in assay [1], 2.4 µM in assay [2] and 1.4 µM in assay [3].
`COc1ccc(C2(c3cc(C(C)(C)C)ccc3OCCN3CCOCC3)C(=O)Nc3ccccc32)cc1` (racemic): the fold change (FC) in the assay listed under Mus musculus [4] came to 7.1; in the assay filed under Mus musculus [5], 6.3. Besides, the figures for the IC50 in assay [1], in assay [2] and in assay [3] were 4.3 µM, 2.4 µM and 2.65 µM, respectively.
For the compound `COc1ccc(C2(c3cc(C(C)(C)C)ccc3O)C(=O)Nc3ccccc32)cc1` (racemic), the fold change (FC) came to 4.09 in the assay filed under Mus musculus [4] and 5.6 in the assay filed under Mus musculus [5]. In addition, the values for the IC50 in assay [1], in assay [2] and in assay [3] were 15.7 µM, 2.75 µM and 2.65 µM, respectively.
Turning to `CC(C)(C)c1ccc(O)c(C2(c3ccc(O)cc3)C(=O)Nc3ccccc32)c1` (configuration not stated), the half-maximal inhibitory concentration (IC50) in assay [1] was 17.3 µM; in assay [2], 4 µM; in assay [3] it was 2 µM.
Take `COc1ccc(C2(c3cc(C(C)(C)C)ccc3OCCN3CCOCC3)C(=O)Nc3ccc(OC)cc32)cc1` (racemic): the IC50 stood at 2.75 µM in assay [1], 2.9 µM in assay [2] and 4.5 µM in assay [3].
As to `CC(C)(C)c1ccc(O)c(C2(c3ccccc3)C(=O)Nc3ccccc32)c1` (configuration not stated), the figures for the fold change (FC) in the assay filed under Mus musculus [4] and in the assay listed under Mus musculus [5] were 3.77 and 3.7, respectively. Moreover, the Activity with MCF7 came out at 30%. The IC50 in assay [1] was found to be 14.4 µM; in assay [2] it was 4.8 µM; in assay [3], 3.4 µM.
`CC(C)(C)c1ccc(O)c(C2(c3cccnc3)C(=O)Nc3ccccc32)c1` (racemic): the IC50 in assay [1] is above 20 µM; in assay [2], 11.5 µM; in assay [3] it was 6.4 µM.
For the compound `CC(C)(C)c1ccc(O)c(C2(c3ccccc3)C(=O)Nc3ccc4ncsc4c32)c1` (racemic), the concentration for half-maximal inhibition (IC50) in assay [1] came to 8 µM; in assay [2], 0.95 µM; in assay [3] it was 2.2 µM. Besides, the “ATF-4 reporter expression relative to DMSO control” value in the assay listed under Mus musculus [6] was “inactive”.
Take `CC(C)(C)c1ccc(OCCN2CCOCC2)c(C2(c3ccccc3)C(=O)Nc3ccccc32)c1` (racemic): the figures for the IC50 in assay [1], in assay [2] and in assay [3] were 6.8 µM, 2.4 µM and 3.35 µM, respectively.
On to `COC(=O)c1cccc2c1NC(=O)C2(c1ccc(OC)cc1)c1cc(C(C)(C)C)ccc1O` (racemic), for which the 50% inhibitory concentration (IC50) in assay [1] is above 20 µM; in assay [2] it was 12.2 µM; in assay [3] it was 3.4 µM.
For the compound `CC(C)(C)c1ccc(O)c(C2(c3ccc(CN4CCOCC4)cc3)C(=O)Nc3ccccc32)c1` (racemic), the values for the fold change (FC) in the assay filed under Mus musculus [4] and in the assay filed under Mus musculus [7] were 4.68 and 12.4, respectively. Moreover, the figures for the half-inhibitory concentration (IC50) in assay [1], in assay [2] and in assay [3] were 17.3 µM, 7.8 µM and 7.3 µM, respectively.
`CN(C)c1ccc(C2(c3cc(C(C)(C)C)ccc3OCCN3CCOCC3)C(=O)Nc3ccccc32)cc1` (racemic): the fold change (FC) in the assay listed under Mus musculus [4] was determined as 4.15; in the assay listed under Mus musculus [5] it was 7.15. For the same compound, the half-inhibitory concentration (IC50) in assay [1] was found to be 2.2 µM; in assay [2], 7.5 µM; in assay [3], 4.7 µM.
`CC(C)(C)c1ccc(O)c(C2(c3ccccc3)C(=O)Nc3ccc(-c4ccc(N5CCOCC5)nc4)cc32)c1` (configuration not stated): the fold change (FC) in the assay filed under Mus musculus [4] was found to be 20.8; in the assay filed under Mus musculus [7] it was 15.6. Moreover, the IC50 worked out at 13.3 µM in assay [1], 2.5 µM in assay [2] and 1.8 µM in assay [3].
As for `CC(C)(C)c1ccc(OCC(=O)O)c(C2(c3ccccc3)C(=O)Nc3ccccc32)c1` (racemic), the concentration for half-maximal inhibition (IC50) in assay [1], in assay [2] and in assay [3] was above 20 µM throughout. For the same compound, in the assay listed under Mus musculus [6], the “ATF-4 reporter expression relative to DMSO control” value is “inactive”.
For the compound `CN(C)c1ccc(C2(c3cc(C(C)(C)C)ccc3OCCN3CCOCC3)C(=O)Nc3c2ccc(F)c3F)cc1` (racemic), the concentration for half-maximal inhibition (IC50) in assay [1] amounted to 15.7 µM; in assay [2], 11 µM; in assay [3], 4 µM.
Consider `COc1ccc(C2(c3cc(C(C)(C)C)ccc3OCCN3CCOCC3)C(=O)Nc3ccc(OC(F)(F)F)cc32)cc1` (racemic), for which the fold change (FC) in the assay listed under Mus musculus [4] worked out at 3.49; in the assay listed under Mus musculus [5], 5.11. Also, the 50% inhibitory concentration (IC50) turned out to be 9.3 µM in assay [1], 1.9 µM in assay [2] and 2.9 µM in assay [3].
For `CN(C)c1ccc(C2(c3cc(C(C)(C)C)ccc3O)C(=O)Nc3ccccc32)cc1` (racemic), the half-maximal inhibitory concentration (IC50) is 10.9 µM in assay [1], 11 µM in assay [2] and 2.3 µM in assay [3].
The corresponding values for `CC(C)(C)c1ccc(O)c(C2(c3ccccc3)C(=O)Nc3ccc(OC(F)(F)F)cc32)c1` (racemic) are 8 µM, 1 µM and 2.5 µM.
Take `COc1ccc(C2(c3cc(C(C)(C)C)ccc3O)C(=O)Nc3ccc(OC)cc32)cc1` (racemic): the IC50 turned out to be 14.3 µM in assay [1], 11.1 µM in assay [2] and 2.9 µM in assay [3]. The “ATF-4 reporter expression relative to DMSO control” value in the assay filed under Mus musculus [6] was “inactive”.
As for `CC(C)(C)c1ccc(O)c(C2(c3ccccc3)C(=O)Nc3ccc(I)cc32)c1` (racemic), the fold change (FC) in the assay listed under Mus musculus [4] was found to be 4.36; in the assay filed under Mus musculus [5], 7.2. The IC50 in assay [1] is 14.9 µM; in assay [2], 2.8 µM; in assay [3], 3.5 µM.
Take `C#CCOc1ccc(C(C)(C)C)cc1C1(c2ccccc2)C(=O)Nc2ccccc21` (racemic): the IC50 in assay [1] was above 20 µM; in assay [2], above 20 µM; in assay [3] it was 17.5 µM.
`CC(C)(C)c1ccc(OCCN2CCNCC2)c(C2(c3ccccc3)C(=O)Nc3ccccc32)c1` (racemic): the IC50 in assay [1] was 1.2 µM; in assay [2], 12.8 µM; in assay [3], 0.9 µM. The “ATF-4 reporter expression relative to DMSO control” value in the assay filed under Mus musculus [6] was “inactive”.
Consider `COC(=O)c1cccc2c1NC(=O)C2(c1ccc(OC)cc1)c1cc(C(C)(C)C)ccc1OCCN1CCOCC1` (racemic), for which the IC50 in assay [1] turned out to be 17 µM; in assay [2] it was 14.6 µM; in assay [3], 16.3 µM. For the same compound, in the assay listed under Mus musculus [6], the “ATF-4 reporter expression relative to DMSO control” value was “inactive”.
In the case of `COc1ccc(C2(c3cc(C(C)(C)C)ccc3OCCN3CCOCC3)C(=O)Nc3ccccc32)cc1OC` (racemic), the IC50 in assay [1], in assay [2] and in assay [3] was above 20 µM each time.
For `COc1ccc(C2(c3cc(C(C)(C)C)ccc3O)C(=O)Nc3c2ccc(F)c3F)cc1` (racemic), the half-maximal inhibitory concentration (IC50) in assay [1] was found to be 12.3 µM; in assay [2] it was 3 µM; in assay [3], 0.95 µM. Also, the “ATF-4 reporter expression relative to DMSO control” value in the assay filed under Mus musculus [6] is “inactive”.
In the case of `COc1ccc(C2(c3cc(C(C)(C)C)ccc3OCCN3CCOCC3)C(=O)Nc3ccccc32)cc1F` (racemic), the IC50 in assay [1] was 3.4 µM; in assay [2] it was 2.7 µM; in assay [3] it was 2.5 µM.
Turning to `CC(C)(C)c1ccc(O)c(C2(c3ccc(O)cc3)C(=O)Nc3c2ccc(F)c3F)c1` (configuration not stated), the fold change (FC) in the assay filed under Mus musculus [4] came to 3.09; in the assay filed under Mus musculus [5], 2.9. The half-inhibitory concentration (IC50) in assay [1] is 15.3 µM; in assay [2], 10.7 µM; in assay [3] it was above 20 µM.
Consider `COc1ccc(C2(c3cc(C(C)(C)C)ccc3OCCN3CCOCC3)C(=O)Nc3ccc(I)cc32)cc1` (racemic), for which the concentration for half-maximal inhibition (IC50) in assay [1] was 12 µM; in assay [2], 2.6 µM; in assay [3], 6.1 µM.
For the compound `Cc1cc(C2(c3cc(C(C)(C)C)ccc3O)C(=O)Nc3ccccc32)ccc1Cl` (racemic), the IC50 in assay [1] was 4.3 µM; in assay [2] it was 2.9 µM; in assay [3] it was 2.9 µM.
